Source: ChEMBL document CHEMBL1156980, “Synthesis and biological evaluation of 8-oxoadenine derivatives as toll-like receptor 7 agonists introducing the antedrug concept” (J Med Chem, 2010)
The source made the active and inactive calls. The rule behind the calls is not given here.

Assays:
Toll-like receptor 7 = molecular target: T1, Toll-like receptor 7 (Homo sapiens, UniProt Q9NYK1); assay: Agonist activity at human TLR7 expressed in HEK293 cells coexpressing pNiFty2-SEAP reporter by reporter gene assay; format: functional, cell-based
T1 sequence (Q9NYK1 whole entry): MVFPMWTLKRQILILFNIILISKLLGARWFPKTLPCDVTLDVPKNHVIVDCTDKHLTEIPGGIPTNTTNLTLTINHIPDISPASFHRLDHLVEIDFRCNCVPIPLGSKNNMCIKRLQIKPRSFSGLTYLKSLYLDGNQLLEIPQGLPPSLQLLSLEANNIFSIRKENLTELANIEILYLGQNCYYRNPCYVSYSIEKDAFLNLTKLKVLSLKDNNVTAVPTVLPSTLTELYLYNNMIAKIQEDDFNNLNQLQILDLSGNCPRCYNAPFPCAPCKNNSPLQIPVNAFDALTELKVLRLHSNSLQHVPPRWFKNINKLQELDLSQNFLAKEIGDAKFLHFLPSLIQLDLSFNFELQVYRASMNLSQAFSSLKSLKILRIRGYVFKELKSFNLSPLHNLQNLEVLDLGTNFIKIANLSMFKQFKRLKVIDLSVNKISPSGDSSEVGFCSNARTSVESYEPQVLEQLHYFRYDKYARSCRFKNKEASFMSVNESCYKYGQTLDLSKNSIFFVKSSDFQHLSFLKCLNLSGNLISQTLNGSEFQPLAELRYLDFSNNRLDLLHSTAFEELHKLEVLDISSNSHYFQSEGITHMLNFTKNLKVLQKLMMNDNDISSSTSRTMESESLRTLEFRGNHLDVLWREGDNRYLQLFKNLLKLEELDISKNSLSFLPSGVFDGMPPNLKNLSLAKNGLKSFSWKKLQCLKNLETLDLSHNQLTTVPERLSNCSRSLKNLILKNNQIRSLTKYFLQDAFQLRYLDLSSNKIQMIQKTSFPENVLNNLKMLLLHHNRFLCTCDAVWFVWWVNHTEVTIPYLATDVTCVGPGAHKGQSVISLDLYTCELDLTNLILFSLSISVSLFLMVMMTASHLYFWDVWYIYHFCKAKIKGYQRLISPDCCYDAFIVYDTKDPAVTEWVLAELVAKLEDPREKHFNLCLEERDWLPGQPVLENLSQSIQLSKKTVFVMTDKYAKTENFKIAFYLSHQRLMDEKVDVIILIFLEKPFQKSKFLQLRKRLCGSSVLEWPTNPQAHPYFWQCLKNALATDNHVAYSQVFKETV
Summary of the method: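 HEK293 cells stably transfected with human TLR7 and an NF-kB-driven SEAP reporter; agonist activity read as reporter output and expressed as EC50.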

[1] = Half life in human plasma by […] analysis
Toll-like receptor 8 = molecular target: T2, Toll-like receptor 8 (Homo sapiens, UniProt Q9NR97); assay: Agonist activity at TLR8; format: functional
T2 sequence (Q9NR97 whole entry): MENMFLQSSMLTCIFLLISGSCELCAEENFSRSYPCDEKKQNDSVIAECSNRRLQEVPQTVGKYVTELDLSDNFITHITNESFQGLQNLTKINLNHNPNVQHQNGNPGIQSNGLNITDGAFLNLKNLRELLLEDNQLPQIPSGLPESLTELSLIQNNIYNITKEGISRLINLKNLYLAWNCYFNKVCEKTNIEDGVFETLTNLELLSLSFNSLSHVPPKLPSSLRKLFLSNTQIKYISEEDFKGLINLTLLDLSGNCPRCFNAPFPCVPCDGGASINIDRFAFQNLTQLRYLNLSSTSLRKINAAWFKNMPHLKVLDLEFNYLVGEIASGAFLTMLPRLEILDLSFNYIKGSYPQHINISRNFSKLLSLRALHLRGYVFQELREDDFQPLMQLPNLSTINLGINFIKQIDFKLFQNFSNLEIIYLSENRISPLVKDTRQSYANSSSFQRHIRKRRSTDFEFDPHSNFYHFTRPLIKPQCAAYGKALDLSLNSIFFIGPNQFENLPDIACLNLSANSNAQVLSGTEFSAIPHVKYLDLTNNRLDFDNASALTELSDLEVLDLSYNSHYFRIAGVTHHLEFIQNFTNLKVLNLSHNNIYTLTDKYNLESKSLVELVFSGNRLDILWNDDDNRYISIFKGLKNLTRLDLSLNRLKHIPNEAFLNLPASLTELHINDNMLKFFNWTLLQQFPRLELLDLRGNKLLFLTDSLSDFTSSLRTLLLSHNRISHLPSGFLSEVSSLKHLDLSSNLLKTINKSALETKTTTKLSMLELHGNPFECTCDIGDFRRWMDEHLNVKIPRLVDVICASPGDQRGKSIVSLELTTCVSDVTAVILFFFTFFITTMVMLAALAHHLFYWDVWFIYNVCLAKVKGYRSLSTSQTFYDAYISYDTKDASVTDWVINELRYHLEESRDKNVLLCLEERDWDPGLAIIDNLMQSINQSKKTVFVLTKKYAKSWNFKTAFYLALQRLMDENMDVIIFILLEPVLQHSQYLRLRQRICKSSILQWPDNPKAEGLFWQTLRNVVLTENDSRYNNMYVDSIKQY

[2] = Half life in rat plasma by […] analysis; format: ADME, cell-free
PBMC [3] = assay: Induction of type 1 IFN secretion in human PBMC at 3 nM after 18 hrs by ELISA; format: cell-based; conditions: 0.003 µM
PBMC [4] = assay: Induction of type 1 IFN secretion in human PBMC at 10 nM after 18 hrs by ELISA; format: cell-based; conditions: 0.01 µM
PBMC [5] = assay: Induction of type 1 IFN secretion in human PBMC at 30 nM after 18 hrs by ELISA; format: cell-based; conditions: 0.03 µM
PBMC [6] = assay: Induction of type 1 IFN secretion in human PBMC at 100 nM after 18 hrs by ELISA; format: cell-based; conditions: 0.1 µM
PBMC [7] = assay: Induction of type 1 IFN secretion in human PBMC at 300 nM after 18 hrs by ELISA; format: cell-based; conditions: 0.3 µM
PBMC [8] = assay: Induction of type 1 IFN secretion in human PBMC at 1000 nM after 18 hrs by ELISA; format: cell-based; conditions: 1 µM
Rattus norvegicus [9] = assay: Antiinflammatory activity in ovalbumin and […] hydroxide adjuvant-sensitized intratracheally dosed Brown Norway rat assessed as inhibition of allergen-induced eosinophils influx administered 2 hrs before allergen challenge measured after 24 hrs; format: functional, organism-based
Rattus norvegicus [10] = assay: Antiinflammatory activity in ovalbumin and […] hydroxide adjuvant-sensitized Brown Norway rat assessed as inhibition of allergen-induced eosinophils influx at 1 mg/kg, intratracheally administered 2 hrs before allergen challenge measured after 24 hrs; format: functional, organism-based; design: dose 1 mg/kg
Rattus norvegicus [11] = assay: Induction of IFN secretion in Brown Norway rat plasma at 0.1 mg/kg, intratracheally measured after 2 to 24 hrs by CPE reduction assay; format: organism-based; design: dose 0.1 mg/kg, route endotracheal; conditions: in vivo, inhaled_or_intranasal
Rattus norvegicus [12] = assay: Induction of IFN secretion in Brown Norway rat plasma at up to 10 mg/kg, intratracheally measured after 2 to 24 hrs by CPE reduction assay; format: organism-based; design: dose 10 mg/kg, route endotracheal; conditions: in vivo, inhaled_or_intranasal
PBMC [13] = assay: Induction of type 1 IFN secretion in human PBMC at 3000 nM after 18 hrs by ELISA; format: cell-based; conditions: 3 µM
Summary of the method: (§1)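 Human peripheral blood mononuclear cells incubated with compound; IFN in culture supernatants quantified by human ELISA.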

PBMC [14] = assay: Induction of type 1 IFN secretion in human PBMC at 10000 nM after 18 hrs by ELISA; format: cell-based; conditions: 10 µM; summary of the method: as §1

| EC50 (Toll-like receptor 7) | half-life [1] | SMILES | further results |
| --- | --- | --- | --- |
| 72.9 nM | > 98 min | CCCCOc1nc(N)c2[nH]c(=O)n(Cc3ccc(C(=O)OC)cc3)c2n1 |  |
| 467 nM | > 98 min | CCCCOc1nc(N)c2[nH]c(=O)n(Cc3ccccc3CC(=O)OC)c2n1 |  |
| 50.1 nM | 2.6 min | CCCCOc1nc(N)c2[nH]c(=O)n(Cc3cccc(CC(=O)OC)c3)c2n1 | EC50 (Toll-like receptor 8): > 10000 nM; half-life [2]: < 0.04 min; Activity (PBMC [3]): < 1.25 nM; Activity (PBMC [4]): 1.61 nM; Activity (PBMC [5]): 4.71 nM; Activity (PBMC [6]): 8.17 nM; Activity (PBMC [7]): 8.37 nM; Activity (PBMC [8]): 6.2 nM; Activity (Rattus norvegicus [9]): Dose-dependent effect |
| 609 nM | > 98 min | CCCCOc1nc(N)c2[nH]c(=O)n(Cc3ccccc3C(=O)OC)c2n1 |  |
| 188 nM | 9 min | CCCCOc1nc(N)c2[nH]c(=O)n(Cc3cccc(CC(=O)OCC)c3)c2n1 |  |
| 10.3 nM | 21.9 min | CCCCOc1nc(N)c2[nH]c(=O)n(Cc3ccc(CC(=O)OC)cc3)c2n1 |  |
| 51.5 nM | > 98 min | CCCCOc1nc(N)c2[nH]c(=O)n(Cc3cccc(C(=O)OC)c3)c2n1 |  |
|  |  | CCOCc1nc2c(N)nc3ccccc3c2n1CC(C)(C)O [RESIQUIMOD] | Activity (PBMC [4]): < 1.25 nM; Activity (PBMC [5]): 1.25 nM; Activity (PBMC [6]): 5.61 nM; Activity (PBMC [7]): 7.26 nM; Activity (PBMC [8]): 7.75 nM; Activity (Rattus norvegicus [10]): Active; Activity (Rattus norvegicus [11]): Toxic; Activity (Rattus norvegicus [12]): Non-toxic |
|  |  | CCCCOc1nc(N)c2[nH]c(=O)n(Cc3cccc(CC(=O)O)c3)c2n1 | Activity (PBMC [5]): < 1.25 nM; Activity (PBMC [6]): < 1.25 nM; Activity (PBMC [7]): < 1.25 nM; Activity (PBMC [8]): < 1.25 nM; Activity (PBMC [13]): 1.25 nM; Activity (PBMC [14]): 1.25 nM |
| 108 nM | 98 min | CCCCOc1nc(N)c2[nH]c(=O)n(Cc3cc(CC(=O)OC)ccc3OC)c2n1 |  |
| 8.1 nM | > 98 min | CCCCOc1nc(N)c2[nH]c(=O)n(Cc3ccc(OC)c(CC(=O)OC)c3)c2n1 |  |
| 75 nM | > 98 min | CCCCOc1nc(N)c2[nH]c(=O)n(Cc3cccc(C(C)C(=O)OC)c3)c2n1 (stereo unspecified) |  |
| 87.5 nM | > 98 min | CCCCOc1nc(N)c2[nH]c(=O)n(Cc3cccc(CCC(=O)OC)c3)c2n1 |  |
| 25.7 nM | 13.1 min | CCCCOc1nc(N)c2[nH]c(=O)n(Cc3ccc(F)c(CC(=O)OC)c3)c2n1 |  |
| 63.7 nM |  | CCCCOc1nc(N)c2nc(O)n(Cc3ccccc3)c2n1 |  |
| 312 nM | 1.4 min | COCCOc1nc(N)c2[nH]c(=O)n(Cc3cccc(CC(=O)OC)c3)c2n1 |  |

| SMILES | EC50 (Toll-like receptor 7) | half-life [1] | further results |
| --- | --- | --- | --- |
| COCCOc1nc(N)c2[nH]c(=O)n(Cc3ccccc3)c2n1 | 399 nM |  |  |
